Data published in PubChem BioAssay.
Calls of active or inactive are those of the source.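 The calls were made as follows: active = duplicate-averaged activation above buffer control mean plus 5 SD of those controls; inactive = the rest.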

Assay: nonspecific flux increase, KCNQ1-free cells – parental CHO cells, counter-screen for KCNQ1 potentiator project (AID 493006);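 as to activation: fluorescence ratio of max minus min over baseline after K+ and Tl+ depolarization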
Settings: parental CHO-K1 cells, FluxOR thallium flux, at 10 µM; active compounds read high
Summary of the method: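 Material: parental CHO-K1 cells, FluxOR dye-loaded; Also added: Potassium/thallium depolarization pulse; Schedule: overnight 37 °C plating, 90 min dye, 20 min dark compound; Signal: kinetic FluxOR fluorescence, 10 s baseline, 110 s after stimulus.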
With `CN1CCN(C(=O)/C(=C/c2ccccc2)c2ccccc2)CC1` the outcome was “inactive”.
For `CC(OC(=O)CCCNC(=O)c1ccc(Cl)cc1)C(=O)N(C)Cc1ccccc1` (stereo not given), the outcome was “inactive”.
With `Cc1ccc2cc(CN(C(=O)c3ccco3)c3ccccc3C)c(=O)[nH]c2c1` the outcome was “inactive”.
In the case of `COc1ccc(C(=O)NC(=S)NNC(=O)c2ccc3ccccc3n2)cc1`, the outcome is reported as “inactive”.
With `CC(C)(C)C(=O)NC(=S)NNC(=O)c1ccc(Cl)cc1Cl` the outcome was “inactive”.
For `Fc1ccc2nc(Nc3nc4c(F)cccc4s3)sc2c1`, the activation was 144% (active).
For `Clc1ccc(-c2csc(N3CCc4ccccc4C3)n2)cc1`, the outcome was “inactive”.
In the case of `CCN(Cc1cc2cc(OC)ccc2[nH]c1=O)C(=O)c1ccncc1`, the outcome is reported as “inactive”.
For `Cc1ccc(NC(=S)N/N=C2/CCCCc3ccccc32)cc1`, the activation was 274% (active).
For `Cc1ccc(C(=O)Nc2nc3ccccc3c(=O)s2)cc1`, the activation was 186% (active).
In the case of `Cc1cc(C)n(CC(=O)N2CCCC(N3CCN(c4ccccc4C)CC3)C2)n1` (stereo not given), the activation is reported as 174% (active).
For `CN(Cc1cn[nH]c1-c1ccc2c(c1)OCO2)C1CCOCC1`, the outcome was “inactive”.
For `COc1ccc(C)cc1NC(=O)C(=O)NNC(=O)c1ccco1`, the activation was 377% (active).
In the case of `CCCOc1ccc(CN(CCC#N)C(=S)NC(=O)c2ccccc2)cc1`, the activation is reported as 288% (active).
With `CC12CCC(C/C1=N\N=C1\NC(=O)/C(=C\c3ccc(Cl)cc3)S1)C2(C)C` (stereo not given) the activation was 175% (active).
For `Cc1cc(NC(c2cccnc2)c2c(C)[nH]c3ccccc23)no1` (stereo not given), the outcome was “inactive”.
For `CCOc1cc(CNCCCN2CCOCC2)ccc1OCC(=O)NC(C)(C)C`, the outcome was “inactive”.
In the case of `Cc1[nH]n(-c2cccc3ccccc23)c(=O)c1/C=N/c1sc2c(c1C#N)CCC2`, the activation is reported as 204% (active).
For `COc1ccc(CN2C(=O)C(O)(CC(=O)c3ccc4c(c3)OCO4)c3ccccc32)cc1OC` (stereo not given), the outcome was “inactive”.
In the case of `S=c1nc[nH]c2c1cnn2-c1ccccc1`, the activation is reported as 168% (active).
In the case of `COc1ccc(C)cc1N=Nc1ccc(O)c2ncccc12`, the outcome is reported as “inactive”.
For `S=c1[nH]nc(-c2ccc(Cl)cc2)n1/N=C/C=C/c1ccco1`, the activation was 159% (active).
For `COc1ccc(NC2=NC3(CCCCC3)N=C(N)N2)cc1`, the outcome was “inactive”.
In the case of `Cc1ccccc1N(CC(=O)N/N=C/c1cc(C)n(-c2ccccc2C)c1C)S(C)(=O)=O`, the outcome is reported as “inactive”.
With `N#C/C(=C\c1ccc(-c2ccccc2[N+](=O)[O-])o1)C(=O)Nc1nc(-c2cccs2)cs1` the activation was 208% (active).
For `CCOc1ccc(N=Nc2ccc(O)c3ncccc23)cc1`, the outcome was “inactive”.
With `COC(=O)c1c(NC(=S)Nc2ccccc2Cl)sc(C)c1C` the outcome was “inactive”.
For `CN1CCN(C=Nc2nc3ccccc3nc2N2CCCC2)CC1`, the outcome was “inactive”.
With `CC1CCN(C(=S)NC(=O)c2ccc(C(C)(C)C)cc2)CC1` the activation was 165% (active).
For `Oc1c(Br)cc(Br)cc1C=Nc1cccc2ncccc12`, the activation was 166% (active).
With `CSc1nc(Nc2ccc(Cl)cc2)c(C#N)c(=O)[nH]1` the outcome was “inactive”.
In the case of `CSc1nc(-c2ccccc2)[nH]c(=S)c1C(C)=O`, the activation is reported as 520% (active).
In the case of `COc1ccccc1C(=O)OCC(=O)Nc1ccc(Cl)cn1`, the outcome is reported as “inactive”.
In the case of `O=Cc1c(F)cccc1N1CCCC1`, the outcome is reported as “inactive”.
For `CCC(C)c1ccccc1OCCCNC1CCCC1` (stereo not given), the outcome was “inactive”.
In the case of `Cc1cccc(C(=O)NC(=S)N2CCc3ccccc3C2)c1`, the activation is reported as 197% (active).
For `O=c1c2cc(Cl)cc(Cl)c2nc2n1CCC2`, the outcome was “inactive”.
With `COc1ccc(NS(=O)(=O)c2ccc(N/N=C(\C)c3ccncc3)c([N+](=O)[O-])c2)cc1` the outcome was “inactive”.
With `CCOc1ccc(CCNC(=O)CSc2nc3ncc(Cl)cc3[nH]2)cc1OCC` the outcome was “inactive”.
For `O=C(CN1CCOCC1)N1CCN(c2nnc(-c3ccccc3)c3ccccc23)CC1`, the outcome was “inactive”.
